Assay results reported in ChEMBL document CHEMBL4020833, “A Systematic Exploration of Macrocyclization in Apelin-13: Impact on Binding, Signaling, Stability, and Cardiovascular Effects” (J Med Chem, 2018).

Key:
[1] = AUC in Sprague-Dawley rat at 3 mg/kg, iv measured up to 120 mins by LC-MS/MS analysis; format: ADME, organism-based; parameters: dose 3 mg/kg, time < 2 hr, route intravenous; details: in vivo
Outline: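 Male Sprague-Dawley rats (250-350g) under intramuscular ketamine/xylazine (87/13 mg/kg); compound in 350 µL normal saline given via jugular vein. Carotid blood drawn into EDTA tubes at 1, 5, 10, 15, 30, 60, 120 min (1, 2, 5, 10, 15 min for Pyr-apelin-13), centrifuged for plasma, acetonitrile precipitation with internal standard, LC-MS/MS (ESI+, MRM).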

Heart [2] = experiment: Inotropic activity in Langendorff isolated-perfused Sprague-Dawley rat heart assessed as drug level causing maximum increase in left ventricular developed pressure efficacy relative to baseline control; format: functional
Outline: (§1)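 Sprague-Dawley rat hearts isolated and perfused in Langendorff mode with increasing peptide concentrations from 0.001 to 0.3 nM. Increase in left ventricular developed pressure recorded as the inotropic read-out, expressed as % from baseline; compared with buffer by unpaired parametric t test.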

Heart [3] = experiment: Inotropic activity in Langendorff isolated-perfused Sprague-Dawley rat heart assessed as increase in left ventricular developed pressure efficacy at 0.03 nM relative to baseline control; format: functional; details: in the assay text read “0.003 nM” for “0.03 nM”; outline: as §1
Heart [4] = experiment: Inotropic activity in Langendorff isolated-perfused Sprague-Dawley rat heart assessed as increase in left ventricular developed pressure efficacy at 0.003 nM relative to baseline control; format: functional; outline: as §1

Row | Structure (SMILES) | AUC at 2 h [1] | Activity (Heart [2]) | Efficacy (Heart [3]) | Efficacy (Heart [4])
1 | CSCC[C@H](NC(=O)[C@@H]1CCCN1C(=O)CNC(=O)[C@H](CCCCN)NC(=O)[C@H](Cc1cnc[nH]1)NC(=O)[C@H](CO)NC(=O)[C@H](CC(C)C)NC(=O)[C@H](CCCNC(=N)N)NC(=O)[C@@H]1CCCN1C(=O)[C@H](CCCNC(=N)N)NC(=O)[C@@H]1CCC(=O)N1)C(=O)N1CCC[C@H]1C(=O)N[C@@H](Cc1ccccc1)C(=O)O | 3.33 ng·h/mL | 0.03 nM | 81% | 
2 | CCCC[C@@H]1NC(=O)[C@@H]2CCCN2C(=O)[C@@H](NC(=O)[C@H](CCCCN)NC(=O)[C@H](Cc2cnc[nH]2)NC(=O)[C@H](CO)NC(=O)[C@H](CC(C)C)NC(=O)[C@H](CCCNC(=N)N)NC(=O)[C@@H]2CCCN2C(=O)[C@H](CCCNC(=N)N)NC(=O)[C@@H]2CCC(=O)N2)C/C=C\C[C@@H](C(=O)O)NC(=O)[C@@H]2CCCN2C1=O |  | 0.003 nM |  | 217%
